Measurements: article PMC9989852 (Food and chemical toxicology : an international journal …, 2022)
“And” between values parts separate entries of the source, which are not always exact repeats. Equal values may be shown once.

Experiments:
[1] = ref Russell et al., 2015, Xu et al., 2020; cited from earlier work
liver (caudate) = experiment: Liver gene expression; assay type: in vivo, B6C3F1 mice; settings: dermal, 28 days
Outline: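 Dosing was daily topical to both dorsal ears (25 μl/ear, acetone vehicle) in female B6C3F1 mice. Liver caudate lobe or half ear pinna was stored in RNAlater and homogenized in RLT buffer. RNA was isolated on RNeasy columns with DNase, and 1–2 μg was reverse-transcribed. TaqMan real-time PCR was read as 2−ΔΔCT vs vehicle, normalized to β-actin. Statistics: ANOVA/Dunnett's, or Kruskal-Wallis/Dunn's for unequal variance.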

ear pinna = experiment: Skin; assay type: in vivo, B6C3F1 mice; settings: dermal, 28 days
Outline: (§1)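 Female B6C3F1 mice (5/group) received 25 μl/ear daily to the dorsal ears in acetone. About 24 h after the last dose, tissues went into RPMI: both auricular dLNs, half spleen and one ear pinna. Single-cell suspensions were acquired on an LSR II, with populations gated per supplemental strategy and FMO gating controls. Results are mean ± SE, n=5, by one-way ANOVA.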

pH of PFAS = assay type: physicochemical; settings: PFAS (5%) in PBS, free acid form
B6C3F1 mice = experiment: Organ weights and body weight after 28-day dermal exposure; assay type: in vivo; settings: 28 days
liver = experiment: Liver histopathology after 28-day dermal exposure; assay type: in vivo, B6C3F1 mice; settings: 28 days, mice affected of 5
Outline: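 Female B6C3F1 mice (5/group) received 25 μl/ear on the dorsal ear surfaces daily, with acetone as vehicle. Tissues were formalin-fixed about 24 h after the last dose: liver remainder, half spleen, right kidney and half ear pinna. Sections were paraffin-embedded, cut at 5 μm and stained with H&E. A veterinary pathologist read them per STP guideline and graded 1 (minimal) to 5 (severe) by extent.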

[2] = PFAS concentration in serum; assay type: in vivo, B6C3F1 mice; settings: 1.25%–5%, dermal, 28 days
Outline: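 Serum came by cardiac puncture about 24 h after the final daily ear dose (25 μl/ear, acetone vehicle; female B6C3F1 mice). Samples underwent solid-phase extraction and LC/MS/MS. Short-chain analytes were quantified as linear isomer only; the legacy comparator was quantified as linear plus branched. Data are mean ± SE of 4–5 mice, one-way ANOVA with Dunnett's vs vehicle.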

spleen = experiment: Spleen phenotyping by flow cytometry after 28-day dermal exposure; assay type: in vivo, B6C3F1 mice; settings: 28 days
Outline: as §1

O=C(O)C(F)(F)C(F)(F)C(F)(F)C(F)(F)C(F)(F)C(F)(F)F [PFHpA, Perfluoroheptanoic acid]
estimated half-life in humans [1]: 62 to 70 days
liver Pparγ expression (liver (caudate); 1.25%): increasing
liver Pparδ expression (liver (caudate); 1.25%): decreasing
liver Cd36 gene expression, increase (liver (caudate); 2.5%): 4 fold
liver Lpl gene expression, increase (liver (caudate); 2.5%): 2.2 fold
liver Pparδ expression (liver (caudate); 2.5%): decreasing
liver Acox1 gene expression (liver (caudate); 5%): increase
liver Cd36 gene expression, increase (liver (caudate); 5%): 4.8 fold
liver Lpl gene expression, increase (liver (caudate); 5%): 2.3 fold
liver Pltp gene expression (liver (caudate); 5%): increase
liver Pparδ expression (liver (caudate); 5%): decreasing
Ear CD4^+ cell number (ear pinna; 1.25%): 1.49 ± 0.38 × 10^3
Ear CD4^+ frequency (ear pinna; 1.25%): 1.78 ± 0.19%
Ear CD8^+ cell number (ear pinna; 1.25%): 0.79 ± 0.14 × 10^2
Ear CD8^+ frequency (ear pinna; 1.25%): 0.11 ± 0.03%
Ear CD45^+ cell number (ear pinna; 1.25%): 8.01 ± 1.58 × 10^4
Ear CD45^+ frequency (ear pinna; 1.25%): 8.04 ± 1.11%
Ear CD lib- F4/80+ DCs cell number (ear pinna; 1.25%): 5.44 ± 0.94 × 10^2
Ear CDllb + F4/80+ DCs cell number (ear pinna; 1.25%): 4.52 ± 0.98 × 10^2
Ear CDllb- F4/80+ DCs frequency (ear pinna; 1.25%): 0.70 ± 0.05%
Ear CDllb- F4/80-DCs cell number (ear pinna; 1.25%): 1.12 ± 0.29 × 10^3
Ear CDllb- F4/80-DCs frequency (ear pinna; 1.25%): 1.34 ± 0.16 %
Ear Dendritic Cells cell number (ear pinna; 1.25%): 2.18 ± 0.47 × 10^3
Ear Dendritic Cells frequency (ear pinna; 1.25%): 2.69 ± 0.15%
Ear Eosinophils cell number (ear pinna; 1.25%): 1.41 ± 0.42 × 10^3
Ear Eosinophils frequency (ear pinna; 1.25%): 1.60 ± 0.26%
Ear NK cell number (ear pinna; 1.25%): 3.89 ± 0.91 × 10^2
Ear NK frequency (ear pinna; 1.25%): 0.48 ± 0.04%
Ear Neutrophils cell number (ear pinna; 1.25%): 1.59 ± 0.24 × 10^2
Ear Neutrophils frequency (ear pinna; 1.25%): 0.21 ± 0.02%
Ear Total Cellularity (ear pinna; 1.25%): 0.96 ± 0.08 × 10^6
Ear CD8^+ cell number (ear pinna; 2.5%): 1.77 ± 0.27 × 10^2
Ear CD8^+ frequency (ear pinna; 2.5%): 0.16 ± 0.01%
Ear CD lib- F4/80+ DCs cell number (ear pinna; 2.5%): 7.95 ± 0.98 × 10^2
Ear CDllb + F4/80+ DCs cell number (ear pinna; 2.5%): 13.00 ± 2.97 × 10^2
Ear CDllb + F4/80+ DCs frequency (ear pinna; 2.5%): 1.13 ± 0.12 %
Ear CDllb- F4/80+ DCs frequency (ear pinna; 2.5%): 0.75 ± 0.08 %
Ear CDllb- F4/80-DCs cell number (ear pinna; 2.5%): 2.42 ± 0.45 × 10^3
Ear Dendritic Cells frequency (ear pinna; 2.5%): 4.21 ± 0.26 %
Ear Eosinophils cell number (ear pinna; 2.5%): 5.54 ± 1.71 × 10^3
Ear Eosinophils frequency (ear pinna; 2.5%): 4.57 ± 0.96 %
Ear NK cell number (ear pinna; 2.5%): 7.43 ± 1.69 × 10^2
Ear NK frequency (ear pinna; 2.5%): 0.66 ± 0.08%
Ear Neutrophils cell number (ear pinna; 2.5%): 2.48 ± 0.43 × 10^2
Ear CD4^+ cell number (ear pinna; 5%): 6.06 ± 0.33 × 10^3
Ear CD4^+ frequency (ear pinna; 5%): 4.18 ± 0.24 %
Ear CD8^+ cell number (ear pinna; 5%): 2.81 ± 0.39 × 10^2
Ear CD8^+ frequency (ear pinna; 5%): 0.20 ± 0.03 %
Ear CD45^+ cell number (ear pinna; 5%): 14.60 ± 0.67 × 10^4
Ear CD45^+ frequency (ear pinna; 5%): 12.38 ± 0.81%
Ear CD lib- F4/80+ DCs cell number (ear pinna; 5%): 14.50 ± 0.97 × 10^2
Ear CDllb + F4/80+ DCs cell number (ear pinna; 5%): 18.90 ± 1.84 × 10^2
Ear CDllb + F4/80+ DCs frequency (ear pinna; 5%): 1.31 ± 0.14 %
Ear CDllb- F4/80+ DCs frequency (ear pinna; 5%): 1.00 ± 0.07 %
Ear CDllb- F4/80-DCs cell number (ear pinna; 5%): 3.38 ± 0.19 × 10^3
Ear CDllb- F4/80-DCs frequency (ear pinna; 5%): 2.32 ± 0.03%
Ear Dendritic Cells cell number (ear pinna; 5%): 7.25 ± 0.31 × 10^3
Ear Dendritic Cells frequency (ear pinna; 5%): 4.99 ± 0.15 %
Ear Eosinophils cell number (ear pinna; 5%): 6.45 ± 1.12 × 10^3
Ear Eosinophils frequency (ear pinna; 5%): 4.36 ± 0.63 %
Ear NK cell number (ear pinna; 5%): 7.96 ± 0.70 × 10^2
Ear NK frequency (ear pinna; 5%): 0.56 ± 0.07%
Ear Neutrophils cell number (ear pinna; 5%): 7.10 ± 1.15 × 10^2
Ear Neutrophils frequency (ear pinna; 5%): 0.49 ± 0.07 %
Ear Total Cellularity (ear pinna; 5%): 1.19 ± 0.08 × 10^6
pH (pH of PFAS): 1.49
body weight or overt signs of toxicity (B6C3F1 mice; 1.25–5%): no changes
thymus weights (% body weight) (B6C3F1 mice; 2.5%, not dose dependent): significantly increased
Liver weight (% body weight), increase vs vehicle-treated mice (B6C3F1 mice; 5%): 18%
kidney weights (% body weight) (B6C3F1 mice; 5%): significantly increased
Liver: Hypertrophy, centrilobular, hepatocyte, Mild (incidence) (liver; 1.25%): 0
Liver: Hypertrophy, centrilobular, hepatocyte, Minimal (incidence) (liver; 1.25%): 3/5 and 3
Liver: Hypertrophy, centrilobular, hepatocyte, Mild (incidence) (liver; 2.5%): 0
Liver: Hypertrophy, centrilobular, hepatocyte, Minimal (incidence) (liver; 2.5%): 5/5 and 5
Liver: Hypertrophy, centrilobular, hepatocyte, Mild (incidence) (liver; 5%): 3/5 and 3
Liver: Hypertrophy, centrilobular, hepatocyte, Minimal (incidence) (liver; 5%): 2/5 and 2
PFAS serum concentration vs vehicle [2]: significant increase
spleen MFI of CD86 on B-cells (spleen; 1.25%): increase
spleen frequency of CD8^+ T-cells (spleen; 1.25%): significant decrease
spleen frequency of eosinophils (spleen; 1.25%): significant decrease
spleen MFI of CD86 on B-cells (spleen; 2.5%): increase
spleen MFI of MHCII on B-cells (spleen; 2.5%): increase
spleen MFI of CD86 on B-cells (spleen; 5%): increase
spleen MFI of MHCII on B-cells (spleen; 5%): increase
spleen NK cell frequency (spleen; 5%): increase
spleen frequency of B-cells (spleen; 5%): significant decrease
spleen frequency of total DCs (spleen; 5%): increase
spleen number of NK cells (spleen; 5%): increase
